Key:
[1] = target: T1, Vascular endothelial growth factor receptor 2 (Homo sapiens, UniProt P35968); conditions: HEK293, 10 uM
[2] = target: T1, Vascular endothelial growth factor receptor 2; conditions: HEK293, 20 uM
[3] = target: T1, Vascular endothelial growth factor receptor 2; assay: Inhibition of VEGFR2 after 80 mins by radiometric protein kinase assay
Summary of the method: (§1)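 Radiometric [γ-33P]-ATP kinase assay with poly(Glu,Tyr) 4:1 substrate. Reaction run 80 min at 30 °C, stopped with 2% H3PO4 and washed with 0.9% NaCl. 33Pi incorporation counted by microplate scintillation. IC50 from 12 concentrations tested in triplicate, with Z'-factor used as plate control.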

[4] = target: Mast/stem cell growth factor receptor Kit (Homo sapiens, UniProt P10721); assay: Inhibition of KIT after 80 mins by radiometric protein kinase assay
Summary of the method: (§2)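 The substrate was Poly(Glu,Tyr)4:1. 12 concentrations were run in triplicate with 1% final DMSO, at 30 °C for 80 min. Reactions were stopped with 2% H₃PO₄, washed with 0.9% NaCl, and ³³P incorporation was read by scintillation counting.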

[5] = target: Vascular endothelial growth factor receptor 1 (Homo sapiens, UniProt P17948); assay: Inhibition of VEGFR1 after 80 mins by radiometric protein kinase assay
Summary of the method: as §1

Angiopoietin-1 receptor = Angiopoietin-1 receptor (Homo sapiens, UniProt Q02763); assay: Inhibition of TIE2 after 80 mins by radiometric protein kinase assay
Summary of the method: (§3)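 Radiometric [γ-33P]-ATP kinase assay with poly(Ala,Glu,Lys,Tyr) 6:2:5:1 substrate. Incubated 30 °C for 80 min, then stopped with 2% H3PO4 and washed with 0.9% NaCl. 33Pi incorporation read by scintillation counting. IC50 from 12 concentrations in triplicate; plate quality checked by Z'-factor.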

[6] = target: Platelet-derived growth factor receptor beta (Homo sapiens, UniProt P09619); assay: Inhibition of PDGFRbeta after 80 mins by radiometric protein kinase assay
[7] = target: Vascular endothelial growth factor receptor 3 (Homo sapiens, UniProt P35916); assay: Inhibition of VEGFR3 after 80 mins by radiometric protein kinase assay
Summary of the method: as §1

[8] = target: Insulin-like growth factor 1 receptor (Homo sapiens, UniProt P08069); assay: Inhibition of IGF1R after 80 mins by radiometric protein kinase assay
Summary of the method: as §1

[9] = target: Platelet-derived growth factor receptor alpha (Homo sapiens, UniProt P16234); assay: Inhibition of PDGFRalpha after 80 mins by radiometric protein kinase assay
Summary of the method: as §3

[10] = target: Receptor tyrosine-protein kinase erbB-2 (Homo sapiens, UniProt P04626); assay: Inhibition of ERBB2 after 80 mins by radiometric protein kinase assay
Summary of the method: as §2

[11] = target: Epidermal growth factor receptor (Homo sapiens, UniProt P00533); assay: Inhibition of EGFR after 80 mins by radiometric protein kinase assay

T1 sequence (P35968 whole entry): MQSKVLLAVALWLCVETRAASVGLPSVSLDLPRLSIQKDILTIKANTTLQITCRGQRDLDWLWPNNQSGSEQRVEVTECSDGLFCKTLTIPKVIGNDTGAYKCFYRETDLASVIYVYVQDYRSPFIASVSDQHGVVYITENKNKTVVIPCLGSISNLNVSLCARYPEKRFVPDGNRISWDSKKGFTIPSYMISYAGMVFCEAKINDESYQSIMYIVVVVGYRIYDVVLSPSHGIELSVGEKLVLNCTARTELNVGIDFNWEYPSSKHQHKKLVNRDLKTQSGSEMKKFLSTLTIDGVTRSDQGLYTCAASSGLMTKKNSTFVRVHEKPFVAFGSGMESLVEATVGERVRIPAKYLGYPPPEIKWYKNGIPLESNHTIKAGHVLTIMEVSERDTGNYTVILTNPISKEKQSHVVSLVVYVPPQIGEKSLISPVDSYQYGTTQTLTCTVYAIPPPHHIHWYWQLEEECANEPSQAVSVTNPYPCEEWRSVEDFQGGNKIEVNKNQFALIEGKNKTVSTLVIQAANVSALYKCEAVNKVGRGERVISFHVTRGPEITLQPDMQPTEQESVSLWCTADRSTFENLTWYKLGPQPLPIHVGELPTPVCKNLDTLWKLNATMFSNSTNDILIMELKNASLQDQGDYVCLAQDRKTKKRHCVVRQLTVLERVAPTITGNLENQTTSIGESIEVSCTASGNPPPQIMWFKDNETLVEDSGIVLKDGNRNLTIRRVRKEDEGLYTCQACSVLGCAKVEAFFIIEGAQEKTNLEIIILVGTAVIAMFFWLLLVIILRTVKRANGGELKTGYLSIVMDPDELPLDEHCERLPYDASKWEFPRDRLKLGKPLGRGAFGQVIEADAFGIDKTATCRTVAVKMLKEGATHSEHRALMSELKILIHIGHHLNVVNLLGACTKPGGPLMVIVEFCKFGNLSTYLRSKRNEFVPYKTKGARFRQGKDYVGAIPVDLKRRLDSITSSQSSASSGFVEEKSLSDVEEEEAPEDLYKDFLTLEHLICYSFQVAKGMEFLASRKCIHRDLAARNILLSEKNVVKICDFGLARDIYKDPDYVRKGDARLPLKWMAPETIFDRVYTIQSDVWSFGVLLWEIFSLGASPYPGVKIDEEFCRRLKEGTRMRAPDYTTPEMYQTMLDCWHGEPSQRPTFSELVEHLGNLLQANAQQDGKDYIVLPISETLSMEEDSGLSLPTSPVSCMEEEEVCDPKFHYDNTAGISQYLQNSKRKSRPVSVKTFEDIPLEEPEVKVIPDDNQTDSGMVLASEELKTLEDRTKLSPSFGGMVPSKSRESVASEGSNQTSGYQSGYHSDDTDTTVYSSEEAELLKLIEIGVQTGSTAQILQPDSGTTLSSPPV
Vascular endothelial growth factor receptor 3, sequence (P35916 whole entry): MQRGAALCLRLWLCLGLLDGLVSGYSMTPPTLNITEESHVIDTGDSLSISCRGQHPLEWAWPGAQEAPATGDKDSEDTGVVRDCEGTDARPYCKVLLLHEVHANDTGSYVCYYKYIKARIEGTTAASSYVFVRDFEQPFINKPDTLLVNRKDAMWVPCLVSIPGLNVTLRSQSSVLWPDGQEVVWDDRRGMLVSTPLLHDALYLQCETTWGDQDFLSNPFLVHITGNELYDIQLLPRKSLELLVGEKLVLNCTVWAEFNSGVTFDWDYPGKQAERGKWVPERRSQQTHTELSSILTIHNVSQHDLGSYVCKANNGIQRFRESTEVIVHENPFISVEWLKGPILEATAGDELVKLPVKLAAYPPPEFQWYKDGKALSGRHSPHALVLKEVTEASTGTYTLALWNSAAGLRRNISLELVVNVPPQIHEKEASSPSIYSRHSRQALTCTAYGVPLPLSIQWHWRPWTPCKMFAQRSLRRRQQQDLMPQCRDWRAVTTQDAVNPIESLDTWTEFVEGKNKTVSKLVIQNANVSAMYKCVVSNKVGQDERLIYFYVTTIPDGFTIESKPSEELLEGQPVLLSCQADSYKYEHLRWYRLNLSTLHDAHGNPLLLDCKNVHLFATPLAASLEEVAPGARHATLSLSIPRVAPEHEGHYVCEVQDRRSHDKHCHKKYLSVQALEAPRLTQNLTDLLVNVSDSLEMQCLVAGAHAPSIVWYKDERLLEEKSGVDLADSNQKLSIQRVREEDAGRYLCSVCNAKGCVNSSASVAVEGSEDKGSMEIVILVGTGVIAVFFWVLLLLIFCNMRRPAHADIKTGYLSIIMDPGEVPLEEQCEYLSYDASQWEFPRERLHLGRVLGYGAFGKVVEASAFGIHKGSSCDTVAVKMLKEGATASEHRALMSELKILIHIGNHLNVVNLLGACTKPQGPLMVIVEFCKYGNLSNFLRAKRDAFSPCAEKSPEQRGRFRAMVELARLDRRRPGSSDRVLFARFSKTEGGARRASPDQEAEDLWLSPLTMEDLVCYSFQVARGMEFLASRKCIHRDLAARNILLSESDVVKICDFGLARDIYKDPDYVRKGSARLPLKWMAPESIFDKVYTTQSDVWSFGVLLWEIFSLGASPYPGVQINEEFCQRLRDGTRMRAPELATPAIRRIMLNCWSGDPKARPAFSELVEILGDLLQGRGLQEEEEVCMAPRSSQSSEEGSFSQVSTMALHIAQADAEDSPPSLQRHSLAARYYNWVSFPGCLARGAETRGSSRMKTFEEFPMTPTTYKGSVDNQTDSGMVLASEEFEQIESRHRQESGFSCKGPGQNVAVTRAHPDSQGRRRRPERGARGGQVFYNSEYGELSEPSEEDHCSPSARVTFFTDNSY
Insulin-like growth factor 1 receptor, sequence (P08069 31-736 limits assumed): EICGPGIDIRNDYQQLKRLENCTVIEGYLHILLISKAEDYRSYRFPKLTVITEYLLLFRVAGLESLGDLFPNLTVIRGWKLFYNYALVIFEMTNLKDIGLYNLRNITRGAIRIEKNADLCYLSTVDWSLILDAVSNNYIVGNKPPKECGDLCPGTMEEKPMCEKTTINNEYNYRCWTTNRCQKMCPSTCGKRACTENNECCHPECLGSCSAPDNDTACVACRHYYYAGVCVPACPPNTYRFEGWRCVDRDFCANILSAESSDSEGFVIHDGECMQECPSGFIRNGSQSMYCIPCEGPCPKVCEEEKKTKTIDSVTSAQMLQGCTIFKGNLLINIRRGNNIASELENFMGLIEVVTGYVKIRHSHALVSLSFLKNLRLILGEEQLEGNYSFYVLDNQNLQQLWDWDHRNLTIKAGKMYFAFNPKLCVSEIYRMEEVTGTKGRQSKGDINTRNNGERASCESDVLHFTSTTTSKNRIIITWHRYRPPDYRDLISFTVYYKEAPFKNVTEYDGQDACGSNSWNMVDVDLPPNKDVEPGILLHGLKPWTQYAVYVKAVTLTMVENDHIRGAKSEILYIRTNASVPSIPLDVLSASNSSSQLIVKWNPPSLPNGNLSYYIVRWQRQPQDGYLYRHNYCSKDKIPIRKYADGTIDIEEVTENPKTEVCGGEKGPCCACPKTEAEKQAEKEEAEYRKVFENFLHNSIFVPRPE
Insulin-like growth factor 1 receptor, sequence (P08069 741-1367 limits assumed): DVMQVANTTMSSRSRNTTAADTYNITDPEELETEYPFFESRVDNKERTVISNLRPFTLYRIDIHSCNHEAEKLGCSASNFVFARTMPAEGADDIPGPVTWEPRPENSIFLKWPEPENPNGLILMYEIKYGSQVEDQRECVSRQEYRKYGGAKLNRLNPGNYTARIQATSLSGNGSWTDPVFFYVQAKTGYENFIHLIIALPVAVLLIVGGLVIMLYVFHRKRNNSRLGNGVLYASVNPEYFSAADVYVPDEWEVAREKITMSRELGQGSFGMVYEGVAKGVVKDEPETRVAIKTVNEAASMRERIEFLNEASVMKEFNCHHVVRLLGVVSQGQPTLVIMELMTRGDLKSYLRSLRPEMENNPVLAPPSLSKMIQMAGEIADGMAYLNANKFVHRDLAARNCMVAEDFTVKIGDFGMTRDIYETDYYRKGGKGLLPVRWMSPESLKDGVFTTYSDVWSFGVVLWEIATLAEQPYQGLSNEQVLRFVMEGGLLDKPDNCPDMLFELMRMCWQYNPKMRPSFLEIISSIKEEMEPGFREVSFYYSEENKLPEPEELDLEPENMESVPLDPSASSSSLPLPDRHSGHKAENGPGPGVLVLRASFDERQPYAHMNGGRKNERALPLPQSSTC
Mast/stem cell growth factor receptor Kit, sequence (P10721 whole entry): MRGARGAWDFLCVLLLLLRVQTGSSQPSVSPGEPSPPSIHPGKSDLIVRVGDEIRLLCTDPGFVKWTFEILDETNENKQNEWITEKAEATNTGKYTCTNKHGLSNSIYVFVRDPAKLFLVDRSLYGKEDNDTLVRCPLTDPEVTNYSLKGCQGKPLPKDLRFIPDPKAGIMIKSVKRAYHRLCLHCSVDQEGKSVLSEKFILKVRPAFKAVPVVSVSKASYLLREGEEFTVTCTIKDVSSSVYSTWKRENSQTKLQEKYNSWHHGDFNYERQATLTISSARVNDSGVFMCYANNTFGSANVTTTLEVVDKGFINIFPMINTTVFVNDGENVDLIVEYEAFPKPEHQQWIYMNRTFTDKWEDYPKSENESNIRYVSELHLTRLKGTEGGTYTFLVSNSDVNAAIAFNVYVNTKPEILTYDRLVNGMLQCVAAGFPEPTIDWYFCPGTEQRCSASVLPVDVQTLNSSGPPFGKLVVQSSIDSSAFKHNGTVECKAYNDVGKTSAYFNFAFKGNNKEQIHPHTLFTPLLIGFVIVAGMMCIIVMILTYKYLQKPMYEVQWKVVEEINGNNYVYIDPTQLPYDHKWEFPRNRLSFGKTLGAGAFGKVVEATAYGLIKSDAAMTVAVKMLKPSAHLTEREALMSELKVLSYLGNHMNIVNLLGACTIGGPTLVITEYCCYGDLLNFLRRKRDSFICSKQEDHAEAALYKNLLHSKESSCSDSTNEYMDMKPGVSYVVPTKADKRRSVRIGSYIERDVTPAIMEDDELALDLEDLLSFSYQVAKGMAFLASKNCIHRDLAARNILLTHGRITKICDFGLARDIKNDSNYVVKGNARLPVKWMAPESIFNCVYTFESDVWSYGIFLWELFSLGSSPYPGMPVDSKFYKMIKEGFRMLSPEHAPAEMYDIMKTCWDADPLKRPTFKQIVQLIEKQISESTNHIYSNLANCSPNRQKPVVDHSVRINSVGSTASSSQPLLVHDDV

SMILES	Stability [1]	Stability [2]	IC50 [3]	IC50 [4]	IC50 [5]	IC50 (Angiopoietin-1 receptor)	IC50 [6]	IC50 [7]	IC50 [8]	IC50 [9]	IC50 [10]	IC50 [11]
COc1cc(C2=C(c3c[nH]c4ccccc34)C(=O)NC2=O)cc(OC)c1OC [MALEIMIDE]	72 % ID/g	68 % ID/g	–	–	–	–	–	–	–	–	–	–
COc1cc(C2=C(c3c[nH]c4ccc(I)cc34)C(=O)NC2=O)cc(OC)c1OC	–	–	24.9 nM	3330 nM	69.4 nM	3960 nM	858 nM	29.5 nM	3200 nM	1310 nM	15200 nM	–
COc1cc(C2=C(c3c[nH]c4ccc(F)cc34)C(=O)NC2=O)cc(OC)c1OC	–	–	82 nM	3470 nM	150 nM	1570 nM	2670 nM	66 nM	8530 nM	1800 nM	> 8480 nM	> 8480 nM

From ChEMBL document CHEMBL1158526, “Labeled 3-aryl-4-indolylmaleimide derivatives and their potential as angiogenic PET biomarkers” (Bioorg Med Chem, 2010)
